Holding throughout (type): functional
In experiment [1] the test system is Staphylococcus epidermidis. As to the kind of experiment: Antibacterial activity against methicillin-susceptible coagulase-negative Staphylococcus epidermidis 057 after 50 passages by agar dilution method. A digest of the protocol:
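Daily serial passage for up to 50 days at 35°C for 24 h in 1 ml MHB. Each transfer used 10 µl from the tube nearest the MIC (1–2 dilutions below) with the same turbidity as the drug-free control. MICs were measured by agar dilution, with changes given as log2 steps.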

Experiment [2] has as its system Staphylococcus aureus. In words: Antibacterial activity against Staphylococcus aureus 145 after 37 passages by agar dilution method. A digest of the protocol:
(§1)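 Serial passage under drug. Inoculum was ~1 × 10^6 CFU/ml from overnight MHA growth, in 1 ml MHB at 35°C for 24 h. Drug ranged from 4 log2 steps above to 3 log2 steps below the MIC. […] MIC change is given as log2 steps.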
On the technique in general: In agar dilution, organisms are placed on agar that contains the substance at set levels.

The test system of experiment [3] is Staphylococcus aureus. As to the kind of experiment: Antibacterial activity against vancomycin-resistant Staphylococcus aureus VRS1 after 15 passages by agar dilution method. The procedure, abridged:
(§2)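 Daily serial passage for up to 50 days at 35°C for 24 h in 1 ml MHB. […] Each transfer used 10 µl from the tube nearest the MIC (1–2 dilutions below) with the same turbidity as the drug-free control. […] MICs were measured by agar dilution, with changes given as log2 steps.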

The subject of experiment [4] is Staphylococcus aureus. In words: Antibacterial activity against methicillin-resistant Staphylococcus aureus 145 after 37 passages by agar dilution method. The procedure, abridged: as §1
In experiment [5] the test system is Staphylococcus epidermidis. As to the kind of experiment: Antibacterial activity against methicillin-resistant, vancomycin-intermediate coagulase-negative Staphylococcus epidermidis 225 after 38 passages by agar dilution method. A digest of the protocol:
as §2

Experiment [6] deals with Staphylococcus aureus. In words: Antibacterial activity against Staphylococcus aureus 145 after 47 passages by agar dilution method. The procedure, abridged:
as §1

Experiment [7] relates to Staphylococcus aureus. As to the kind of experiment: Antibacterial activity against methicillin-resistant Staphylococcus aureus 145 after 47 passages by agar dilution method. The procedure, abridged: as §1
For experiment [8], the system named is Staphylococcus aureus. As to the kind of experiment: Antibacterial activity against methicillin-resistant and vancomycin-resistant Staphylococcus aureus VRS1 after 25 passages by agar dilution method. The procedure, abridged:
as §2

SMILES strings stand for the structures. In brackets after ≈: the same amount, converted by molar mass.

Our source for the MIC values is ChEMBL document CHEMBL1649147, “Antistaphylococcal activity of dihydrophthalazine antifolates, a family of novel antibacterial drugs” (2009).

For the compound `COc1ncc(C2c3ccccc3C=NN2C(=O)/C=C/c2cc(Cc3cnc(N)nc3N)cc(OC)c2OC)cn1` (stereo not drawn), the minimal inhibitory concentration (MIC) – broadly, the lowest concentration found to suppress growth – in experiment [1] is 128 µg/mL (≈ 232 µM); against Staphylococcus aureus [2], above 128 µg/mL; with Staphylococcus aureus [3], above 128 µg/mL; with Staphylococcus aureus [4], above 128 µg/mL.
Take `COc1cc(Cc2cnc(N)nc2N)cc(/C=C/C(=O)N2N=Cc3ccccc3C2c2cnc(N(C)C)nc2)c1OC` (stereo not drawn): the MIC (in experiment [5]; with Staphylococcus aureus [6]; against Staphylococcus aureus [7]) was above 128 µg/mL throughout.
In the experiment on Staphylococcus aureus [8], `COc1cc(Cc2cnc(N)nc2N)cc(/C=C/C(=O)N2N=Cc3ccccc3C2c2cnc(N3CCOCC3)nc2)c1OC` (stereo not drawn) came in with an MIC above 128 µg/mL.
